High-throughput results (PubChem BioAssay)
hiPSC survival = increases survival of single human iPS cells | AID 602274 | hiPSC single-cell survival, ATPlite luminescence; 100% = ROCK inhibitor wells, 0% = DMSO | survival enhancement, % at 20 µM | 0.044% of 360,000 active; in the data active = survival enhancement above about 18%;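 note: cells exposed to compounds for 16 hours before the ATP read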
T cruzi inh = blocks replication of Trypanosoma cruzi | inhibition, % (test concentration not listed) | T. cruzi beta-gal in NIH3T3, luminescence, 90 h | 1.4% of 300,000 active;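 active = mean inhibition across valid replicates above about 55%, limit read from the data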;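 note: signal also drops with host cell toxicity which is not excluded here; 0% = plate median of DMSO wells and 100% = zero luminescence signal; higher percent means less beta-gal luminescence so fewer parasites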
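compound dosing = single 50 nL compound addition per well in DMSO | material = NIH/3T3 host cells with β-galactosidase reporter T. cruzi | input = 5,000 host fibroblasts per well | timing = ≥90 h infection period, 3 h prior cell attachment | read-out basis = percent inhibition of parasite-derived β-gal signal | detection = GalScreen β-gal luminescence, detergent lysis, 60 min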
MIN6 prolif = induces beta-cell replication in MIN6 cells; MIN6 cells proliferation, ATPlite luminescence, 48 h; cells starved in 0.2% serum; 100% = growth in 10% serum; proliferation, % at 10 µM; 0.29% of 330,000 active; AID 2380;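 active = compounds whose signal lies at least 3.5 SD above the mean of all wells on their plate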;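 note: 0% = DMSO-treated cells in low-serum medium and 100% = 10% serum control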
Rev-erbA mod = Rev-erb alpha (human) modulation. P20393. Rev-erbα–FITC-DNA binding, fluorescence polarization, 90 min. activity, % at 10 µM. 0.79% of 370,000 active. AID 1259318;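 active = activity above about 14%, limit read from the data; passing the limit was not always enough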;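 note: 0% = DMSO wells with 35 nM protein and 100% = DMSO wells with 750 nM protein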
Target sequence (P20393 whole entry, looked up): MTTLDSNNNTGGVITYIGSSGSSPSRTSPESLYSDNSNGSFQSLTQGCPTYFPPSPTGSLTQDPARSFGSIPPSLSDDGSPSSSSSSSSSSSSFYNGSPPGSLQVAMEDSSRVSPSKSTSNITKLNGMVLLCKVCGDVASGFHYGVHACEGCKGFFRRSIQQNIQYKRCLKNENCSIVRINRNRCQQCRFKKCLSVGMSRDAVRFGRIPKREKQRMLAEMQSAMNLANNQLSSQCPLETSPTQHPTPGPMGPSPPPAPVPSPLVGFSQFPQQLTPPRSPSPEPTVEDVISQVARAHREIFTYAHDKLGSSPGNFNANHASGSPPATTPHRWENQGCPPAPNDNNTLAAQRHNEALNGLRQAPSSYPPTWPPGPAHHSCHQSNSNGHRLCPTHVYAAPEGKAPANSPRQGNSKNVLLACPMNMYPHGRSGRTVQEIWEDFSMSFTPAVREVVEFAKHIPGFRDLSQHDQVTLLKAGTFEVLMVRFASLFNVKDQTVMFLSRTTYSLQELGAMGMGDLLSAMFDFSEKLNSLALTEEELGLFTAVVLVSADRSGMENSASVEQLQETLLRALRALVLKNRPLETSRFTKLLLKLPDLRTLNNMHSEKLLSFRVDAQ
PG9 Ab binder = PG9 antibody binding by small molecule; 0.43% of 360,000 active; AID 624416; inhibition, % at 6.7 µM; TR-FRET gp120-PG9 antibody binding; in the data active = inhibition above about 8.5%
TAG inh = triacylglycerol accumulation inhibition; H9c2 cells, Nile Red lipid (TAG) fluorescence; cells loaded with 200 µM oleic acid; 0.66% of 230,000 active; inhibition, % at 12.5 µM; AID 651582;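 active = pattern-corrected inhibition of lipid staining of at least 50% with the nuclear-stain viability signal not falling by more than 50%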;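 note: 0% = DMSO wells and 100% = triacsin C control wells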
An asterisk follows results filed as active; ! = not active in a repeat. The list is not random: actives were taken first. Their share in the collection is about 2.9%.

How did O=C(Nc1nc(-c2ccccc2)cs1)C1CCCN(S(=O)(=O)c2ccccc2)C1 (centres undefined) do in these assays?
hiPSC survival: -3; T cruzi inh: 61*; MIN6 prolif: -4; Rev-erbA mod: 2; PG9 Ab binder: 4

Results for CC(C)CCNC(=O)c1onc(CSc2ccc(Cl)cc2)c1C(=O)NCCC(C)C ?
hiPSC survival: 4; T cruzi inh: 21; MIN6 prolif: -8; Rev-erbA mod: -5; PG9 Ab binder: 2

How did COc1ccccc1OCCNC(=O)c1cc(C2CC2)nc2c1cnn2C(C)C do in these assays?
hiPSC survival: 1; MIN6 prolif: -1; Rev-erbA mod: -4; PG9 Ab binder: 1; TAG inh: 5

What do the screens show for `CCc1cc2cc(C(=O)Nc3ccccc3F)sc2s1`?
hiPSC survival: -1; T cruzi inh: -9; MIN6 prolif: -3; Rev-erbA mod: 11; PG9 Ab binder: 0

Results for CSc1cccc(NC(=S)N(Cc2ccccc2)Cc2cccnc2)c1 ?
hiPSC survival: 1; T cruzi inh: 83*; MIN6 prolif: -3; Rev-erbA mod: 1; PG9 Ab binder: 1; TAG inh: 4

What do the screens show for `O=C(NCCc1nnc2ccc(N3CCCCCC3)nn12)c1ccccc1F`?
hiPSC survival: 1; T cruzi inh: 15; MIN6 prolif: 2; Rev-erbA mod: -6; PG9 Ab binder: 0; TAG inh: 12

Results for COc1ccc2c(c1)c(C(=O)N/N=C/c1cccc(Br)c1)c(C)n2C ?
hiPSC survival: -1; T cruzi inh: 55*; MIN6 prolif: 5; Rev-erbA mod: 7; PG9 Ab binder: -1; TAG inh: -9

Results for COc1ccc2oc(=O)c(C(=O)NCc3ccccc3)cc2c1 ?
hiPSC survival: 0; T cruzi inh: -6; MIN6 prolif: -3; Rev-erbA mod: 14; PG9 Ab binder: 0

What do the screens show for `COc1ccc(C(=O)/C=C/C(=O)N(Cc2ccccc2OC)C(C(=O)NC2CCCCC2)c2ccncc2)c(O)c1` (centres undefined)?
hiPSC survival: 0; T cruzi inh: 23; MIN6 prolif: -2; Rev-erbA mod: -4; PG9 Ab binder: 0

What do the screens show for `CCOC(=O)[C@]12CCCC=C1N(Cc1ccc(OC)cc1)C(=O)[C@@H]2CC(=O)N1CCN(C(=O)C2CC2)CC1`?
Rev-erbA mod: 4

What do the screens show for `Fc1ccccc1Cc1noc(CN2CCN(Cc3ccc4c(c3)OCO4)CC2)n1`?
hiPSC survival: 0; T cruzi inh: 60*; MIN6 prolif: -1; Rev-erbA mod: -7; PG9 Ab binder: -1; TAG inh: -4

Results for O=C(Nc1nc(-c2ccccc2)cs1)C1CCCCN1S(=O)(=O)c1ccccc1 (centres undefined) ?
hiPSC survival: 0; T cruzi inh: 6; MIN6 prolif: -4; Rev-erbA mod: 0; PG9 Ab binder: -3

What do the screens show for `Fc1ccc(Nc2nc(-c3ccncc3)cs2)cc1`?
hiPSC survival: -1; T cruzi inh: 47; MIN6 prolif: -1; Rev-erbA mod: -1; PG9 Ab binder: 0; TAG inh: 10

How did N#Cc1c(N)nc2c(c1-c1ccccc1)CCCC2 do in these assays?
hiPSC survival: -1; T cruzi inh: -2; MIN6 prolif: 3; Rev-erbA mod: -1; PG9 Ab binder: -1

Results for CC(=O)c1ccccc1NC(=O)COC(=O)CCCN1C(=O)c2cccc3cccc(c23)C1=O ?
hiPSC survival: 32*; T cruzi inh: 7; MIN6 prolif: 0; Rev-erbA mod: 0; PG9 Ab binder: -5; TAG inh: -7

What do the screens show for `COc1cc(/C=C(/C#N)c2ccc(C)cc2)ccc1Oc1ccc([N+](=O)[O-])cn1`?
hiPSC survival: 0; T cruzi inh: 71*; MIN6 prolif: -2; PG9 Ab binder: -2

How did Cc1cc(=O)oc2cc(OCC(=O)OC(C)C(=O)NC3CCCC3)ccc12 (centres undefined) do in these assays?
hiPSC survival: 0; T cruzi inh: -13; MIN6 prolif: -1; Rev-erbA mod: 3; PG9 Ab binder: 1; TAG inh: -6

How did CCN(CC)CCNc1c2c(c(C#N)c3nc4ccccc4n13)CCCC2 do in these assays?
hiPSC survival: -5; T cruzi inh: 63*; MIN6 prolif: -5; Rev-erbA mod: 6; PG9 Ab binder: 1; TAG inh: 23

Results for Fc1ccc(CN2CCCN(Cc3nc(-c4ccc5c(c4)OCO5)no3)CC2)cc1 ?
hiPSC survival: 1; T cruzi inh: 67*; MIN6 prolif: -3; Rev-erbA mod: -5; PG9 Ab binder: 0

Results for Fc1ccccc1/C=N/Nc1nc(-c2ccccn2)nc2ccccc12 ?
T cruzi inh: 55*; MIN6 prolif: -4

How did CN1CCN(c2oc(COc3ccc(-c4ccccc4)cc3)nc2C#N)CC1 do in these assays?
hiPSC survival: -3; T cruzi inh: 77*; MIN6 prolif: -4; Rev-erbA mod: 2; PG9 Ab binder: -3

Results for O=C(CCN1CCN(c2ccccc2)CC1)c1ccc(Br)cc1 ?
hiPSC survival: 0; T cruzi inh: 62*; MIN6 prolif: -7; Rev-erbA mod: 5; PG9 Ab binder: -3

How did COC(=O)C1=CN(c2ccc(F)cc2)C=C(C(=O)OC)C1c1ccc([N+](=O)[O-])cc1 do in these assays?
hiPSC survival: 0; T cruzi inh: inconclusive; MIN6 prolif: 0; Rev-erbA mod: -5; PG9 Ab binder: -1; TAG inh: -4

Results for O=C(N/N=C/c1ccc([N+](=O)[O-])o1)c1cc(-c2cccc(Br)c2)nc2ccccc12 ?
hiPSC survival: -2; T cruzi inh: 63*; MIN6 prolif: -4; Rev-erbA mod: -1; PG9 Ab binder: -1; TAG inh: 10

How did CC1Sc2ccc(C(=O)NCc3cccc(C(F)(F)F)c3)cc2NC1=O (centres undefined) do in these assays?
hiPSC survival: 1; MIN6 prolif: 0; Rev-erbA mod: -6; PG9 Ab binder: 1; TAG inh: -5

What do the screens show for `COc1ccc(C(=O)N/N=C/c2cc(Br)ccc2O)cc1OC`?
hiPSC survival: 0; T cruzi inh: 56*; MIN6 prolif: -5; Rev-erbA mod: 20; PG9 Ab binder: 0; TAG inh: 56*

What do the screens show for `Cc1cccc(NC(=O)c2cccc(Cn3cc(Br)c([N+](=O)[O-])n3)c2)c1C`?
hiPSC survival: 10; T cruzi inh: 58*; MIN6 prolif: -4; Rev-erbA mod: 0; PG9 Ab binder: -1; TAG inh: -1

Results for CC1=CC(C)(C)Nc2ccc(OC(=O)CCN3C(=O)c4ccccc4C3=O)cc21 ?
hiPSC survival: -2; T cruzi inh: -14; MIN6 prolif: 0; Rev-erbA mod: -5; PG9 Ab binder: -1; TAG inh: 54*

How did c1cnc2c(c1)ccc1cccnc12 do in these assays?
hiPSC survival: -3; T cruzi inh: 55*!; MIN6 prolif: -4; Rev-erbA mod: 0; PG9 Ab binder: 0; TAG inh: -3
